Screening data deposited in PubChem BioAssay by The Scripps Research Institute Molecular Screening Center.
Shown are actives, neighbours in structure and some others; about 1.6% of the full set was active somewhere.
FID counter: compounds displacing fluorescent DNA intercalator, primary screen, artefact control for HCV NS3 helicase inhibitor project, biochemical, FID fluorescence; DNA fluorescent intercalator displacement; inhibition, % at 7.9 µM; 0.17% of 290,000 active; AID 1845, 2009; in the data active = inhibition above about 37%;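 also: higher means more ethidium bromide displaced from hairpin DNA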
VIM-2 inh: VIM-2 metallo-beta-lactamase inhibitors, primary screen, biochemical, epi-absorbance readout, Pseudomonas aeruginosa enzyme; purified VIM-2, nitrocefin hydrolysis, epi-absorbance fluorescence; inhibition, % at 5.6 µM; 0.89% of 290,000 active;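 active = inhibition above the mean of all tested compounds plus 3 SD, cutoff set per screening run, cut at about 7.5% in these data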;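 also: red hydrolysis product quenches plate fluorescence so inhibitors raise well fluorescence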
IMP-1 inhibitor: IMP-1 metallo-beta-lactamase inhibitors, primary screen, biochemical, epi-absorbance readout, Pseudomonas aeruginosa enzyme; purified IMP-1, nitrocefin hydrolysis, epi-absorbance fluorescence; 0.45% of 290,000 active; AID 1556, 2009; inhibition, % at 5.6 µM;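 active = inhibition above the mean plus 3 SD of all compounds in the same screening run, cut at about 4.5% in these data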
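System: purified recombinant IMP-1 beta-lactamase. Medium: Zinc- and detergent-supplemented HEPES buffer, pH 7.1. Compound: one 5.6 µM dose […]. Schedule: 15 min preincubation plus 25 min reaction at 25 °C. Technique: Epi-absorbance fluorescence, 480 nm excitation, 530 nm emission.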
HCV core dimer: inhibitors of HCV core protein dimerization, primary screen, biochemical, TR-FRET, high-throughput. TR-FRET GST/Flag-core106 dimerization, 1536-well. inhibition, % at 5 µM. 0.33% of 300,000 active;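 active = inhibition above the mean of all tested compounds plus 3 SD, set per screening campaign, cut at about 45% in these data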
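System: GST-tagged and Flag-tagged HCV core protein residues 1-106 / Input: core106 proteins, GST 13.5 nM and Flag 17 nM / Buffer or medium: KF-containing HEPES buffer, pH 7.45, DTT, CHAPS, BSA / Probe or stimulus: Eu-anti-GST and XL665-anti-Flag labelled anti-tag antibodies / Schedule: 4 h, 22.5 °C incubation / Technique: TR-FRET 671 and 617 nm emission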
Of the large screens only hits and unclear results are named; the others gave an inactive call; ! = not confirmed by another sample.

Cc1cc(C=C2C(=O)N(C)C(=S)N(C)C2=O)c(C)n1C1CCCC1	none
COc1cc(C[C@@H](C)N)c(OC)cc1I	none (no result: FID counter, VIM-2 inh, IMP-1 inhibitor)
CCN1C(=O)C(=Cc2cc(C)n(C3CC3)c2C)C(=O)N(CC)C1=S	IMP-1 inhibitor 11.6
COC(=O)C1=C(c2ccccc2)C[C@@H]2CC[C@H]1N2C(=O)N1CCC(O)CC1	none (no result: FID counter, VIM-2 inh, IMP-1 inhibitor)
Cn1cccc1/C=C1/C(=O)NC(=S)N(Cc2ccc(F)cc2)C1=O	HCV core dimer 66.3
C[n+]1c(-c2ccccc2)c2cc(N)ccc2c2ccc(N)cc21	FID counter 37.7
CCOC(=O)c1c(N)n(CCN2CCCCC2)c2nc3ccccc3nc12	VIM-2 inh 7.8
CCN(CC)P(=O)(NC(=O)C(Cl)(Cl)Cl)N(CC)CC.[Cl-].[Cl-].[Cl-].[Nd+3]	IMP-1 inhibitor 22.2
CN1C(=O)/C(=C\c2ccc(Br)s2)C(=O)NC1=S	none
c1ccc2c(c1)[nH]c1cnccc12	none
Cc1cc(OCC(=O)NCc2ccc(S(N)(=O)=O)cc2)c2c3c(c(=O)oc2c1)CCC3	VIM-2 inh 9.4
CCCCn1c(O)c(C(CC)=NCc2ccc(F)cc2)c(=O)[nH]c1=O	none
O=P(CN1CCN(c2ccccc2)CC1)(N1CCCCC1)N1CCCCC1	none
C=CCn1c(O)c(C=Nc2ccc(F)cc2)c(=O)[nH]c1=O	none
CC(C)(C)n1cc(C(=O)c2ccccc2OCCCF)cn1	VIM-2 inh 10.7
[N-]=[N+]=CC(=O)OC[C@H](N)C(=O)O	none
CCC(C)N1C(=O)/C(=C/c2ccc3c(c2)CCN3CCCCl)C(=O)NC1=S (centres undefined)	HCV core dimer 71.5
CCCCCSc1cc(O)c(C(CNC)C(C)C)cc1OC (centres undefined)	none
O=[N+]([O-])c1ccc(NCc2ccccc2)c2nonc12	VIM-2 inh 22.9, IMP-1 inhibitor 30.5
N#CC1(c2ccccc2)CCN(C2CC(=O)N(c3ccc4c(c3)OCO4)C2=O)CC1 (centres undefined)	none
O=c1[nH]c(=S)n(-c2ccc(F)cc2)c(O)c1/C=N/N1CCOCC1	none
Cc1ccc2c(c1Cl)NC(C(=O)O)C1CC(Sc3ccccc3[N+](=O)[O-])C(Cl)C21 (centres undefined)	HCV core dimer 66.3
O=C(c1ccc(Br)cc1)C12CN3CN(CN(C3)C1)C2	none
C=CCn1c(O)c(/C=C2/C=c3ccccc3=N2)c(=O)[nH]c1=S	IMP-1 inhibitor 10.6
CCCCn1c(N)c(C(=O)NCCN2CCOCC2)c2nc3ccccc3nc21	none
CCOc1ccc(NC(=O)c2ccc(NC(=O)COC(=O)Cc3ccccc3)cc2)cc1	none
CCN1C(=O)C(=C2C=C(C)OC(C)=C2)C(=O)N(CC)C1=S	none
CCOP(=O)(OCC)C(CC)N1CCOCC1 (centres undefined)	none
Cc1cccc(CN2CCN(c3ccc(Cl)cc3)CC2)c1	none
CCCCCSc1cc(OC)c(CCN(C)C)cc1OC	FID counter 36.9
C=CCn1c(O)c(/C(CC)=N/NC(=S)Nc2ccccc2)c(=O)[nH]c1=O	VIM-2 inh 8.9
C=C1C(=O)O[C@@H]2C[C@@H](C)[C@H]3C=CC(=O)[C@]3(O)C[C@@H]12	HCV core dimer 46.6 (no result: FID counter, VIM-2 inh, IMP-1 inhibitor)
Cc1ccccc1N1C(=O)/C(=C/c2ccco2)C(=O)NC1=S	HCV core dimer 69.8
O=P(C(Cl)Cl)(N1CCOCC1)N1CCOCC1	none
O=C(O)c1ccccc1-c1ccc(C=C2C(=O)N(c3ccccc3)C(=S)N(c3ccccc3)C2=O)o1	IMP-1 inhibitor 14.4
CCC(C)c1ccc(N2C(=O)NC(=O)/C(=C/c3cccn3CCOc3ccc(C)cc3)C2=O)cc1 (centres undefined)	none
CC(C)(C)n1cc(C(=O)c2ccc3ccccc3c2O)cn1	none
CCc1ccc(-n2c(O)c(/C=N/NC(=O)c3ccncc3)c(=O)[nH]c2=O)cc1	IMP-1 inhibitor 12.8
CC(=NCCCn1ccnc1)c1c(O)n(C)c(=O)n(C)c1=O	VIM-2 inh 66.5
NCCc1c[nH]c2ccc(F)cc12	none
CN1CCN(c2nc3ccccc3c(=O)n2-c2ccccc2)CC1	none
Cc1cccc(-n2c(O)c(/C=C/C=Nc3ccccc3)c(=O)[nH]c2=O)c1	none
CCCCn1c(O)c(C(C)=NCCCn2ccnc2)c(=O)[nH]c1=O	none
Cc1ccc(NP(=O)(Oc2ccccc2F)Oc2ccccc2F)cc1	none
C=CCn1c(O)c(C=Nc2ccc(N(CC)CC)cc2)c(=O)[nH]c1=O	IMP-1 inhibitor 5.3
CCN(CC)C(=O)c1ccc(NC(=O)c2ccc(-c3nn(C)c(=O)c4ccccc34)cc2)cc1	none
Cc1cc(OCc2ccc([N+](=O)[O-])cc2)c2c3c(c(=O)oc2c1)CCCC3	none
C=CCn1c(O)c(/C(C)=N/NC(=S)Nc2ccccc2)c(=O)[nH]c1=O	none
CN(C)[C@@H]1C(=O)C(C(N)=O)=C(O)[C@@]2(O)C(=O)C3=C(O)c4c(O)cccc4[C@@](C)(O)[C@H]3C[C@@H]12	HCV core dimer 52.1 (no result: FID counter, VIM-2 inh, IMP-1 inhibitor)
O=c1[nH]c(O)c(N=Nc2cc(C(F)(F)F)ccc2Cl)c(=O)[nH]1	VIM-2 inh 11.4
CCCC(CCC)C(=O)OC[N+](C)(C)CCOC(=O)C(O)(c1ccccc1)C1CCCC1 (centres undefined)	FID counter 41.5
CC1(C)C2CC=C(CN3CCOCC3)C1C2 (centres undefined)	FID counter 91.2
c1ccc2c(CN3CCOCC3)c[nH]c2c1	none
CN1CCC(N(C)c2nc(-c3ccc([N+](=O)[O-])cc3)nc3ccccc23)CC1	FID counter 45.9, VIM-2 inh 9.9 (no result: HCV core dimer)
O=C(c1ccccc1)c1ccccc1N=Cc1c(O)[nH]c(=O)[nH]c1=O	none
CN1C(=O)CN=C(c2ccccc2Cl)c2cc(Br)ccc21	IMP-1 inhibitor 11.0
Cc1cc(OCc2nn[nH]n2)c2c3c(c(=O)oc2c1)CCCC3	VIM-2 inh 9.0
O=C1NC(=S)NC(=O)C1=Cc1ccc(Br)s1	IMP-1 inhibitor 7.1
O=c1[nH]c(O)c(C=Nc2ccc(Cl)c(C(F)(F)F)c2)c(=O)[nH]1	none
O=C1NC(=O)N(c2ccccc2)C(=O)/C1=C\c1ccc([N+](=O)[O-])o1	none
Cc1ccc(N=C(N(C)C)P(=O)(N(C)C)N(C)C)cc1	FID counter 55.9
COc1ccccc1-n1c(O)c(/C=N/N2CCCCC2)c(=O)n(-c2ccccc2OC)c1=S	none
Cc1c2ccncc2c(C)c2c1[nH]c1ccccc12	FID counter 53.8
CCOC(=O)C1=CC(=C2C(=O)N(CC)C(=S)N(CC)C2=O)c2ccccc2O1	IMP-1 inhibitor 6.2
COc1cc2c(cc1OC)-c1c(OC)c(OC)c(OC)c3ccnc(c13)C2=O	VIM-2 inh 9.4
Cn1c(O)c(/C=C/C=Nc2ccccc2)c(=O)n(C)c1=S	IMP-1 inhibitor 6.1
Cc1cc2c(C(C)C)c(O)c(O)c(C=O)c2c(O)c1-c1c(C)cc2c(C(C)C)c(O)c(O)c(C=O)c2c1O	VIM-2 inh 10.4, IMP-1 inhibitor 13.9! (no result: HCV core dimer)
